The data set is described as follows: Toxicity liver stage against HepG2, at 10uM. It is filed as cell-based. Further details: test concentration 10 uM, cell line HepG2-A16-CD81EGFP. The conditions noted are these: human, HepG2-A16-CD81EGFP cells; read-out: INHIBITION
The method in brief:
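Uninfected HepG2-A16-CD81EGFP cells, 3 × 10^3 per well, 1536-well, plated on prespotted compound at 10 μM final, parasite-free screening media added to match infected plates; puromycin 10 μM positive, DMSO 0.5% negative; run in parallel with 48 h PbLuc assay at 37 °C, 5% CO2; viability by CellTiter-Glo luminescence, normalized to controls.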
With `O=C(CN1CCOCC1)Nc1ncc(Br)cc1Br`, the cytotoxicity at 10 µM amounted to 10.2%.

As for `C1CN(CCN2CCOCC2)CCN1`, the cytotoxicity at 10 µM is -11.5%.

Regarding `CC(C)(C)CNC[C@H]1Cn2c(-c3ccccc3)cnc2CO1`, the cytotoxicity at 10 µM is -9.14%.

Turning to `O=C(O)CCn1ccc(=O)c2ccccc21`, the cytotoxicity at 10 µM came out at 0.148%.

Regarding `Cc1csc(C(=O)NCCn2nc(-n3cncn3)ccc2=O)c1`, the cytotoxicity at 10 µM turned out to be 2.06%.

With `O=C(CCn1ccc2cc(Br)ccc21)/N=c1\[nH]nc(C2CCCO2)s1` (stereo not drawn), the cytotoxicity at 10 µM is -2.31%.

Regarding `CN(C)c1ccc(-c2cc(=O)n3c(n2)CCCCC3)cc1`, the cytotoxicity at 10 µM is -13.1%.

`c1coc(CN2Cc3nccn3CC(Cn3cncn3)C2)c1` (stereo not drawn): the cytotoxicity at 10 µM is -7.18%.

With `Cc1cccc(N2CC(c3nnc(N)s3)CC2=O)c1` (stereo not drawn), the cytotoxicity at 10 µM was found to be 3.79%.

On to `CCN1CCCC(O)(CN(C)Cc2ccc(C)o2)C1` (stereo not drawn), for which the cytotoxicity at 10 µM is -3.65%.

Turning to `CCn1nccc1CN(C)C(=O)Cn1cc2c(n1)c(C)nn2CC`, the cytotoxicity at 10 µM came out at 15.4%.

On to `COCc1nc(N(C)C)ncc1C(=O)Nc1cc(C)cc(C)c1`, for which the cytotoxicity at 10 µM stood at 6.89%.

For `Cc1nn(C)c2c(NCc3cccnc3)nc(C3CC3)nc12`, the cytotoxicity at 10 µM was -9.84%.

As for `CC(=O)N[C@H]1CCO[C@@H](c2cccc(NC(=O)c3ccc(=O)[nH]n3)c2)C1`, the cytotoxicity at 10 µM stood at 4.46%.

With `CCC(=O)N1CCCC1(C)c1nc(C)no1` (stereo not drawn), the cytotoxicity at 10 µM turned out to be 1.34%.

For the molecule `c1ccc2ncc(CC3CCNC3)cc2c1` (stereo not drawn), the cytotoxicity at 10 µM is -1.67%.

In the case of `CN(C)C(=O)CN1CCCC(c2cncc(-c3cccc(Cl)c3)n2)C1` (stereo not drawn), the cytotoxicity at 10 µM is 24%.

`Cc1ccc(CN2CCCC2(C(N)=O)c2cnccn2)c(C)c1` (stereo not drawn): the cytotoxicity at 10 µM amounted to 4.11%.

Turning to `Cc1nc(C2CCCN(C(=O)c3ccncc3)C2)c2sccn12` (stereo not drawn), the cytotoxicity at 10 µM was -10.4%.

Turning to `Cn1nc(C2CN(S(C)(=O)=O)C2)c2nccnc21`, the cytotoxicity at 10 µM was -13.2%.

Turning to `CO[C@H]1CN(Cc2ccc(F)c(F)c2)C[C@@]12CCCO2`, the cytotoxicity at 10 µM is -5.52%.

For the molecule `CCc1noc(C)c1C(=O)N1CCC(c2[nH]ncc2S(C)(=O)=O)C1` (stereo not drawn), the cytotoxicity at 10 µM was -6.94%.

On to `O=C(c1ccc(Cl)cc1)N1CCn2c(nn(-c3ccc(Cl)cc3)c2=O)C1`, for which the cytotoxicity at 10 µM stood at 10.9%.

In the case of `CC(C)NC1CCN(CCc2ccc3c(c2)CCO3)CC1`, the cytotoxicity at 10 µM was -21.8%.

Regarding `COc1ccc(Cl)cc1CCNC(=O)N(C)CC1CCOC1` (stereo not drawn), the cytotoxicity at 10 µM is 7.17%.

As to `CCc1nnc(CS(=O)(=O)c2ccc(C)cc2)n1C`, the cytotoxicity at 10 µM came out at 7.05%.

In the case of `CNC(=O)c1cccc(CN2CCN(c3ccncc3)CC2)c1`, the cytotoxicity at 10 µM is -19.7%.

As for `FC(F)(F)c1cc(C2CCCN(Cc3cccnc3)C2)n[nH]1` (stereo not drawn), the cytotoxicity at 10 µM is -45.7%.

`CN1CCN(CCNC(=O)C(OC2CCCC2)c2ccccc2)CC1` (stereo not drawn): the cytotoxicity at 10 µM was -9.43%.

Take `COC(=O)c1ccc(OCC(=O)N(C)Cc2ccsc2)c(OC)c1`: the cytotoxicity at 10 µM amounted to 5.98%.

With `Cc1ccc(C(=O)N2CCSCC2)cc1NC(=O)NCC1CCC1`, the cytotoxicity at 10 µM amounted to 3.07%.

Consider `COC(=O)CNC(=O)C(C)Oc1ccccc1C(F)(F)F` (stereo not drawn), for which the cytotoxicity at 10 µM turned out to be 6.08%.

Turning to `O=C(CC1CN(Cc2ccccc2)CCO1)NC1CCSCC1` (stereo not drawn), the cytotoxicity at 10 µM was -15.1%.

`CCNC(=O)N1CCC(NC(=O)NCCCc2cccc(F)c2)C1` (stereo not drawn): the cytotoxicity at 10 µM was -47.5%.

Take `CCCNC(=O)CNc1ccccc1OCCC(=O)OC`: the cytotoxicity at 10 µM came out at 8.95%.

With `O=C(NCC1(O)CCOC1)NCC1(c2ccccc2Cl)CCC1` (stereo not drawn), the cytotoxicity at 10 µM was -50.8%.

For `COc1ccnc(N2CCN(C(=O)CCc3cnn(C)c3)CC2)n1`, the cytotoxicity at 10 µM amounted to 8.72%.

Regarding `Cn1ncnc1NS(=O)(=O)c1ccccc1`, the cytotoxicity at 10 µM came out at 8.26%.

As for `O=C(CCc1cccc(Cl)c1)NS(=O)(=O)Cc1ccon1`, the cytotoxicity at 10 µM amounted to 8.76%.

As to `c1ccc(-c2noc(CN3CCC(c4ccn[nH]4)CC3)n2)cc1`, the cytotoxicity at 10 µM is -1.19%.

Regarding `Cc1ccccc1C(=O)Nc1cnn(CC(=O)NC2CCCC2)c1`, the cytotoxicity at 10 µM is -18.4%.

As to `COC(=O)C(C)(C)NC(=O)C1CC(=O)N(C)C1` (stereo not drawn), the cytotoxicity at 10 µM was -8.92%.

In the case of `Cc1nc(C)c(C(=O)N2CCC(Nc3cccnc3)CC2)s1`, the cytotoxicity at 10 µM was -6.75%.

With `O=C(CCc1cscn1)NS(=O)(=O)c1ccc2ccccc2c1`, the cytotoxicity at 10 µM was -13.1%.

`O=c1c(-c2ccnc(N3CCCC[C@@H]3CO)n2)cnc2sccn12`: the cytotoxicity at 10 µM is -10.3%.

On to `CCn1ncnc1CN1CCC(CNC(=O)c2ccccc2C#N)C1` (stereo not drawn), for which the cytotoxicity at 10 µM worked out at 13.2%.

As for `COc1ccc(F)cc1-n1cnc(CCNC(C)=O)c1`, the cytotoxicity at 10 µM was found to be 13.7%.

`O=S(=O)(NCc1ccccc1)Nc1ccc(-n2cncn2)cc1`: the cytotoxicity at 10 µM was 4.44%.

Regarding `COc1cccc(N2CCN(Cc3cccc(CCN)c3)CC2=O)c1`, the cytotoxicity at 10 µM is -1.42%.

As for `CN1CCC(NCC2(O)CCCN(Cc3ccccc3F)C2=O)CC1` (stereo not drawn), the cytotoxicity at 10 µM was -12.2%.

In the case of `CCCc1ccc(CN2CCC3(CC2)CNC(=O)C3)o1`, the cytotoxicity at 10 µM is -3.71%.

Take `OCCN(Cc1ccccc1)Cc1nc(-c2ccc3c(c2)OCO3)no1`: the cytotoxicity at 10 µM is 4.74%.

Turning to `CCc1cc(N2CCC(N3CCSCC3)CC2)n2nccc2n1`, the cytotoxicity at 10 µM came out at 0.998%.

On to `CC[C@H]1COCCN1C(=O)CCCn1nnc(-c2ccc(F)cc2)n1`, for which the cytotoxicity at 10 µM is 13.4%.

For `O=C(O)c1cccc(N2CCC(Oc3cccc(F)c3)CC2)n1`, the cytotoxicity at 10 µM is -44.1%.

On to `CN(Cc1cccc(-n2cccn2)c1)Cc1c[nH]cn1`, for which the cytotoxicity at 10 µM was 5.67%.

Regarding `Cc1ccc2c(-c3nc4c([nH]3)CCNC4C(=O)O)cccc2n1` (stereo not drawn), the cytotoxicity at 10 µM was -3.15%.

With `O=C(O)c1ccccc1C1CCN(C2CCN(c3ccccc3)CC2)C1` (stereo not drawn), the cytotoxicity at 10 µM is -14.5%.

For `CCC(CO)N(Cc1cccnc1)C(=O)c1ccc(C)[nH]c1=O` (stereo not drawn), the cytotoxicity at 10 µM is -3.95%.

On to `CCN1CCC(Cn2ccc3c(OC)c(OC)ccc3c2=O)C1` (stereo not drawn), for which the cytotoxicity at 10 µM was -4.7%.

With `CC(C)N1CCC2(CC1)CC(=O)N(Cc1cc(F)cc(F)c1)C2`, the cytotoxicity at 10 µM is 9.03%.

For `CC(=O)N1CCC(N2CCOC(CC3CCCCC3)C2)CC1` (stereo not drawn), the cytotoxicity at 10 µM turned out to be 6.46%.

Regarding `CN(C)C(=O)Cc1ccc(-c2cccc3c2CCNC3)cc1`, the cytotoxicity at 10 µM amounted to 2.28%.

Consider `COc1ccc(C(=O)N2C[C@@H](O)[C@H](NCc3cnc(C)cn3)C2)cc1`, for which the cytotoxicity at 10 µM amounted to 3.34%.

Regarding `Cc1ncccc1OC1(C(=O)NCCNc2ccccc2)CCNCC1`, the cytotoxicity at 10 µM was -12.4%.

As for `CCOCCn1c(=O)[nH]c2cc(C(=O)N(C)Cc3nc(C)cs3)ccc21`, the cytotoxicity at 10 µM is -10.6%.

For the molecule `CC(C)(C)C(Cn1cccn1)NC(=O)c1ccco1` (stereo not drawn), the cytotoxicity at 10 µM was -5.5%.

As to `CCC(CCN)n1ccc(C(F)(F)F)n1` (stereo not drawn), the cytotoxicity at 10 µM is -11.2%.

`COCCOc1ccccc1C(=O)N(C)Cc1ncc(C)c(OC)c1C`: the cytotoxicity at 10 µM is -1.61%.

With `CC(C)c1n[nH]c(C2CN(Cc3nnc(C4CC4)n3C)CCO2)n1` (stereo not drawn), the cytotoxicity at 10 µM was -10.3%.

With `c1cncc(COCc2nnc3n2CCN(Cc2ccoc2)C3)c1`, the cytotoxicity at 10 µM is -11.2%.

`Cc1ccsc1CN1CCc2nc3ccsc3c(=O)n2CC1`: the cytotoxicity at 10 µM came to 8.52%.

On to `CN1C[C@@H]2CC[C@H]1CN(C(=O)COCc1nc3ccc(F)cc3[nH]1)C2`, for which the cytotoxicity at 10 µM was -1.88%.
